Measurements reported in ChEMBL document CHEMBL3272276, “Synthesis and antimicrobial evaluation of substituted 5,6-dihydro-5-nitrouracils” (1976).
≈ marks a conversion by molar mass, not a printed value. Calls of active or inactive are those of the source. The rule behind the calls is not given here.

Columns and labels:
Staphylococcus aureus [1] = assay: Antimicrobial activity against Staphylococcus aureus clinical isolate up to 0.4 umol/ml after 24 hrs by broth dilution assay; type: functional, organism-based
Method in brief: (§1)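 Clinical isolate tested by broth dilution in chemically defined medium. Serial dilutions span 0.4 to 0.005 μmol/ml. Incubation is 24 h at 35°. MIC is taken as the highest dilution of compound that prevents visible growth.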

Escherichia coli [2] = assay: Antimicrobial activity against Escherichia coli clinical isolate up to at 0.4 umol/ml after 24 hrs by broth dilution assay; type: functional, organism-based; method in brief: as §1
Pseudomonas aeruginosa [3] = assay: Antimicrobial activity against Pseudomonas aeruginosa clinical isolate up to 0.4 umol/ml after 24 hrs by broth dilution assay; type: functional, organism-based; method in brief: as §1
Escherichia coli [4] = assay: Antimicrobial activity against Escherichia coli clinical isolate after 24 hrs by broth dilution assay; type: functional
Method in brief: (§2)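 Clinical isolates were tested by broth dilution using serial dilutions in chemically defined medium over 0.4 to 0.005 µmol/ml. Plates were incubated for 24 h at 35°. MIC was taken as the highest dilution that prevented visible growth.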

Candida albicans = assay: Antifungal activity against Candida albicans clinical isolate at 0.4 umol/ml after 24 hrs by broth dilution assay; type: functional, organism-based; method in brief: as §2
[5] = tested on: Trichophyton mentagrophytes; assay: Antifungal activity against Trichophyton mentagrophytes clinical isolate at 0.4 umol/ml after 48 hrs by broth dilution assay; type: functional, organism-based
Method in brief: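 The clinical dermatophyte isolate was tested by broth dilution using serial dilutions in chemically defined medium over 0.4 to 0.005 µmol/ml. Inhibition was read after 48 h at 30°. MIC was the highest dilution with no visible growth.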

Pseudomonas aeruginosa [6] = assay: Antimicrobial activity against Pseudomonas aeruginosa clinical isolate after 24 hrs by broth dilution assay; type: functional; method in brief: as §2
Staphylococcus aureus [7] = assay: Antimicrobial activity against Staphylococcus aureus clinical isolate after 24 hrs by broth dilution assay; type: functional; method in brief: as §2

Row | SMILES | Activity (Staphylococcus aureus [1]) | Activity (Escherichia coli [2]) | Activity (Pseudomonas aeruginosa [3]) | MIC (Escherichia coli [4]) [µM] | Activity (Candida albicans) | Activity [5] | MIC (Pseudomonas aeruginosa [6]) [µM] | MIC (Staphylococcus aureus [7]) [µM]
1 | O=C1NC(=O)N(c2ccc([N+](=O)[O-])cc2)CC1[N+](=O)[O-] (stereo unspecified) | inactive | inactive | inactive |  |  |  |  | 
2 | [N-]=[N+]=C1C=NC(=O)NC1=O |  |  |  | 20 (≈ 2.76 µg/mL) | inactive | inactive | 40 (≈ 5.52 µg/mL) | 10 (≈ 1.38 µg/mL)
3 | O=c1[nH]c(=O)n(-c2ccc([N+](=O)[O-])cc2)cc1[N+](=O)[O-] | inactive | inactive | inactive |  |  |  |  | 
4 | [N-]=[N+]=C1C(=O)NC(=O)NC1O (stereo unspecified) |  |  |  | 10 (≈ 1.56 µg/mL) | inactive | inactive | 20 (≈ 3.12 µg/mL) | 20 (≈ 3.12 µg/mL)
5 | CC1NC(=O)NC(=O)C1[N+](=O)[O-] (stereo unspecified) | inactive | inactive | inactive |  |  |  |  | 
6 | Cc1[nH]c(=O)[nH]c(=O)c1[N+](=O)[O-] | inactive | inactive | inactive |  |  |  |  | 
7 | CCOC(=O)[C@H]1O[C@@H](N2CC([N+](=O)[O-])C(=O)NC2=O)[C@H](O)[C@@H]1O (stereo partly specified) | inactive | inactive | inactive |  |  |  |  | 
8 | CCOC(=O)[C@H]1O[C@@H](n2cc([N+](=O)[O-])c(=O)[nH]c2=O)[C@H](O)[C@@H]1O | inactive | inactive | inactive |  |  |  |  | 
9 | O=C1NCC([N+](=O)[O-])C(=O)N1 (stereo unspecified) | inactive | inactive | inactive |  |  |  |  | 
